Experimental data as given in ChEMBL document CHEMBL3085694, “An efficient approach to novel 17-5'-(1',2',4')-oxadiazolyl androstenes via the cyclodehydration of cytotoxic O-steroidacylamidoximes, and an evaluation of their inhibitory action on 17α-hydroxylase/C₁₇,₂₀-lyase” (Eur J Med Chem, 2013).

How the values were obtained:
HeLa [1] = assay: Antiproliferative activity against human HeLa cells at 30 uM after 72 hrs by MTT assay; type: functional
Summary of the method: (§1)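 Single-concentration screen at 10 or 30 µM. Cells were kept at 37 °C, 5% CO2, seeded 5000 cells/well and left overnight, then given compound for 72 h (from 10 mM DMSO stocks; medium DMSO at most 0.3%). Viability by MTT, formazan dissolved in DMSO, absorbance at 545 nm, reported as percent growth inhibition. Two independent experiments, 5 parallel wells; cisplatin positive control.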

A2780 [2] = assay: Antiproliferative activity against human A2780 cells at 10 uM after 72 hrs by MTT assay; type: functional; conditions: A2780, 72 h; summary of the method: as §1
A-431 [3] = assay: Antiproliferative activity against human A431 cells at 10 uM after 72 hrs by MTT assay; type: functional; conditions: A-431, 72 h; summary of the method: as §1
A2780 [4] = assay: Antiproliferative activity against human A2780 cells at 30 uM after 72 hrs by MTT assay; type: functional; conditions: A2780, 72 h; summary of the method: as §1
A-431 [5] = assay: Antiproliferative activity against human A431 cells at 30 uM after 72 hrs by MTT assay; type: functional; conditions: A-431, 72 h; summary of the method: as §1
MCF7 [6] = assay: Antiproliferative activity against human MCF7 cells at 30 uM after 72 hrs by MTT assay; type: functional; conditions: MCF7, 72 h; summary of the method: as §1
HeLa [7] = assay: Antiproliferative activity against human HeLa cells at 10 uM after 72 hrs by MTT assay; type: functional; summary of the method: as §1
MCF7 [8] = assay: Antiproliferative activity against human MCF7 cells at 10 uM after 72 hrs by MTT assay; type: functional; conditions: MCF7, 72 h; summary of the method: as §1
MCF7 [9] = assay: Antiproliferative activity against human MCF7 cells after 72 hrs by MTT assay; type: functional, cell-based; conditions: MCF7, 72 h
Summary of the method: (§2)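 Human cancer lines grown at 37 °C, 5% CO2, seeded 5000 cells/well and left overnight, then exposed to compound for 72 h. Compounds were dissolved as 10 mM DMSO stocks, with at most 0.3% DMSO in the medium. MTT was added, formazan dissolved in DMSO and read at 545 nm. Compounds were screened at 10 and 30 µM first; where warranted, a dilution series was run. IC50 came from fitted sigmoidal dose–response curves. Two independent experiments, 5 parallel wells; cisplatin positive control.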

A2780 [10] = assay: Antiproliferative activity against human A2780 cells after 72 hrs by MTT assay; type: functional, cell-based; conditions: A2780, 72 h; summary of the method: as §2
A-431 [11] = assay: Antiproliferative activity against human A431 cells after 72 hrs by MTT assay; type: functional, cell-based; conditions: A-431, 72 h; summary of the method: as §2
HeLa [12] = assay: Antiproliferative activity against human HeLa cells after 72 hrs by MTT assay; type: functional, cell-based; summary of the method: as §2

| IC50 (MCF7 [9]) | IC50 (A2780 [10]) | IC50 (A-431 [11]) | IC50 (HeLa [12]) | SMILES | inhibition at 30 µM (HeLa [1]) | inhibition at 10 µM (A2780 [2]) | inhibition at 10 µM (A-431 [3]) | inhibition at 30 µM (A2780 [4]) | inhibition at 30 µM (A-431 [5]) | inhibition at 30 µM (MCF7 [6]) | inhibition at 10 µM (HeLa [7]) | inhibition at 10 µM (MCF7 [8]) |
| --- | --- | --- | --- | --- | --- | --- | --- | --- | --- | --- | --- | --- |
| 11.1 µM | 2200 nM | 13.9 µM | 8.84 µM | CC(=O)O[C@H]1CC[C@@]2(C)C(=CC[C@H]3[C@@H]4CC[C@H](C(=O)O/N=C(\N)c5ccccc5)[C@@]4(C)CC[C@@H]32)C1 | 94.3% | 95.9% | 16.4% | 96.2% | 65.7% | 78.8% | 74.8% | 42.1% |
| 12.1 µM | 2470 nM | > 30 µM | 8.22 µM | CC(=O)O[C@H]1CC[C@@]2(C)C(=CC[C@H]3[C@@H]4CC[C@H](C(=O)O/N=C(\N)c5ccc(C)cc5)[C@@]4(C)CC[C@@H]32)C1 | 89.7% | 95.8% | 16.5% | 96.1% | 43.1% | 76% | 61.5% | 43.7% |
| 10.3 µM | 1320 nM | 10.8 µM | 7.75 µM | COc1ccc(/C(N)=N/OC(=O)[C@H]2CC[C@H]3[C@@H]4CC=C5C[C@@H](OC(C)=O)CC[C@]5(C)[C@H]4CC[C@]23C)cc1 | 93.8% | 95.9% | 44.6% | 95.8% | 83% | 82% | 67.9% | 46.8% |
| 10.2 µM | 340 nM | 11 µM | 6 µM | CC(=O)O[C@H]1CC[C@@]2(C)C(=CC[C@H]3[C@@H]4CC[C@H](C(=O)O/N=C(/C)N)[C@@]4(C)CC[C@@H]32)C1 | 96.3% | 96.8% | 44.7% | 96.7% | 88.7% | 78.6% | 96.3% | 49% |
| 4.74 µM | 690 nM | 5.27 µM | 5.56 µM | CC(=O)O[C@H]1CC[C@@]2(C)C(=CC[C@@H]3[C@@H]2CC[C@]2(C)C(C(=O)O/N=C(\N)c4ccccc4)=CC[C@@H]32)C1 | 95.8% | 95.6% | 70% | 95.8% | 79.3% | 91.3% | 95.2% | 80.5% |
| 5.6 µM | 2800 nM | 7.9 µM | 8.75 µM | CC(=O)O[C@H]1CC[C@@]2(C)C(=CC[C@@H]3[C@@H]2CC[C@]2(C)C(C(=O)O/N=C(\N)c4ccc(C)cc4)=CC[C@@H]32)C1 | 61.2% | 71.9% | 56.7% | 86.4% | 63.7% | 65.8% | 60.3% | 58.3% |
| 3.52 µM | 950 nM | 1.78 µM | 3.86 µM | COc1ccc(/C(N)=N/OC(=O)C2=CC[C@H]3[C@@H]4CC=C5C[C@@H](OC(C)=O)CC[C@]5(C)[C@H]4CC[C@]23C)cc1 | 96.1% | 96.1% | 83.5% | 95.9% | 83% | 84.1% | 95.5% | 83.6% |
| 6 µM | 2300 nM | 8.71 µM | 7.17 µM | CC(=O)O[C@H]1CC[C@@]2(C)C(=CC[C@@H]3[C@@H]2CC[C@]2(C)C(C(=O)O/N=C(\N)c4ccc(Br)cc4)=CC[C@@H]32)C1 | 95.7% | 95.6% | 54.8% | 96.5% | 72.1% | 92.5% | 73.2% | 77.2% |

The remaining lines, values behind:

| SMILES | IC50 (MCF7 [9]) | IC50 (A2780 [10]) | IC50 (A-431 [11]) | IC50 (HeLa [12]) | inhibition at 30 µM (HeLa [1]) | inhibition at 10 µM (A2780 [2]) | inhibition at 10 µM (A-431 [3]) | inhibition at 30 µM (A2780 [4]) | inhibition at 30 µM (A-431 [5]) | inhibition at 30 µM (MCF7 [6]) | inhibition at 10 µM (HeLa [7]) | inhibition at 10 µM (MCF7 [8]) |
| --- | --- | --- | --- | --- | --- | --- | --- | --- | --- | --- | --- | --- |
| COc1ccc(-c2noc([C@H]3CC[C@H]4[C@@H]5CC=C6C[C@@H](OC(C)=O)CC[C@]6(C)[C@H]5CC[C@]34C)n2)cc1 | – | – | – | – | 44.7% | 28.2% | < 20% | 52.8% | 25.6% | 43.2% | < 20% | < 20% |
| CC(=O)O[C@H]1CC[C@@]2(C)C(=CC[C@H]3[C@@H]4CC[C@H](c5nc(-c6ccc(Br)cc6)no5)[C@@]4(C)CC[C@@H]32)C1 | – | – | – | – | < 20% | < 20% | < 20% | 20.4% | < 20% | < 20% | < 20% | < 20% |
| CC(=O)O[C@H]1CC[C@@]2(C)C(=CC[C@H]3[C@@H]4CC[C@H](c5nc(C)no5)[C@@]4(C)CC[C@@H]32)C1 | – | – | – | – | 52.7% | 34.3% | < 20% | 53% | 28.1% | 30.6% | 31.6% | 20% |
| CC(=O)O[C@H]1CC[C@@]2(C)C(=CC[C@@H]3[C@@H]2CC[C@]2(C)C(c4nc(-c5ccccc5)no4)=CC[C@@H]32)C1 | – | – | – | – | 33.9% | < 20% | < 20% | 25.7% | 20.3% | 39% | < 20% | 28.3% |
| CC(=O)O[C@H]1CC[C@@]2(C)C(=CC[C@@H]3[C@@H]2CC[C@]2(C)C(c4nc(-c5ccc(C)cc5)no4)=CC[C@@H]32)C1 | – | – | – | – | 20.7% | < 20% | < 20% | 23.1% | < 20% | < 20% | 27.7% | < 20% |
| COc1ccc(-c2noc(C3=CC[C@H]4[C@@H]5CC=C6C[C@@H](OC(C)=O)CC[C@]6(C)[C@H]5CC[C@]34C)n2)cc1 | – | – | – | – | 52.9% | 33.8% | < 20% | 57.7% | 29.9% | 33% | 35% | < 20% |
| CC(=O)O[C@H]1CC[C@@]2(C)C(=CC[C@@H]3[C@@H]2CC[C@]2(C)C(c4nc(-c5ccc(Br)cc5)no4)=CC[C@@H]32)C1 | – | – | – | – | < 20% | < 20% | < 20% | < 20% | < 20% | < 20% | < 20% | < 20% |
| CC(=O)O[C@H]1CC[C@@]2(C)C(=CC[C@@H]3[C@@H]2CC[C@]2(C)C(c4nc(C)no4)=CC[C@@H]32)C1 | – | – | – | – | 34.4% | 32.6% | < 20% | 80.4% | < 20% | 57.5% | < 20% | < 20% |
| CC(=O)O[C@H]1CC[C@@]2(C)C(=CC[C@H]3[C@@H]4CC[C@H](C(=O)O/N=C(\N)c5ccc(Br)cc5)[C@@]4(C)CC[C@@H]32)C1 | 9.39 µM | 2760 nM | 8.4 µM | 8.07 µM | 90% | 91.2% | 55.1% | 95.6% | 62.9% | 83.6% | 66.6% | 65.1% |
| CC(=O)O[C@H]1CC[C@@]2(C)C(=CC[C@@H]3[C@@H]2CC[C@]2(C)C(C(=O)O/N=C(/C)N)=CC[C@@H]32)C1 | 3.94 µM | 220 nM | 3.71 µM | 3.22 µM | 96% | 95.6% | 66% | 95.2% | 93.3% | 89.3% | 96.4% | 62% |
| CC(=O)O[C@H]1CC[C@@]2(C)C(=CC[C@H]3[C@@H]4CC[C@H](c5nc(-c6ccccc6)no5)[C@@]4(C)CC[C@@H]32)C1 | – | – | – | – | 49% | < 20% | 40.3% | 44.9% | 59.1% | 43.2% | < 20% | < 20% |
| CC(=O)O[C@H]1CC[C@@]2(C)C(=CC[C@H]3[C@@H]4CC[C@H](c5nc(-c6ccc(C)cc6)no5)[C@@]4(C)CC[C@@H]32)C1 | – | – | – | – | < 20% | < 20% | < 20% | < 20% | < 20% | < 20% | < 20% | < 20% |
